Assay results as given in ChEMBL document CHEMBL4422614 (Eur J Med Chem, 2019).
Calls of active or inactive are those of the source. The rule behind the calls is not given here.

Tests used:
[1] = Drug metabolism in Sprague-Dawley rat liver microsomes assessed as metabolic rate up to 180 mins in presence of NADPH by UV-based LC-MS/MS analysis; type: ADME, Microsome; conditions: 3 h
[2] = molecular target: 3',5'-cyclic-AMP phosphodiesterase 4D (Homo sapiens, UniProt Q08499); test: Inhibition of human PDE4D2 (86 to 413 residues) catalytic domain using [3H]-cAMP as substrate after 15 mins by liquid scintillation counting method
Sequence of 3',5'-cyclic-AMP phosphodiesterase 4D (Q08499 whole entry, the tested form may be a part): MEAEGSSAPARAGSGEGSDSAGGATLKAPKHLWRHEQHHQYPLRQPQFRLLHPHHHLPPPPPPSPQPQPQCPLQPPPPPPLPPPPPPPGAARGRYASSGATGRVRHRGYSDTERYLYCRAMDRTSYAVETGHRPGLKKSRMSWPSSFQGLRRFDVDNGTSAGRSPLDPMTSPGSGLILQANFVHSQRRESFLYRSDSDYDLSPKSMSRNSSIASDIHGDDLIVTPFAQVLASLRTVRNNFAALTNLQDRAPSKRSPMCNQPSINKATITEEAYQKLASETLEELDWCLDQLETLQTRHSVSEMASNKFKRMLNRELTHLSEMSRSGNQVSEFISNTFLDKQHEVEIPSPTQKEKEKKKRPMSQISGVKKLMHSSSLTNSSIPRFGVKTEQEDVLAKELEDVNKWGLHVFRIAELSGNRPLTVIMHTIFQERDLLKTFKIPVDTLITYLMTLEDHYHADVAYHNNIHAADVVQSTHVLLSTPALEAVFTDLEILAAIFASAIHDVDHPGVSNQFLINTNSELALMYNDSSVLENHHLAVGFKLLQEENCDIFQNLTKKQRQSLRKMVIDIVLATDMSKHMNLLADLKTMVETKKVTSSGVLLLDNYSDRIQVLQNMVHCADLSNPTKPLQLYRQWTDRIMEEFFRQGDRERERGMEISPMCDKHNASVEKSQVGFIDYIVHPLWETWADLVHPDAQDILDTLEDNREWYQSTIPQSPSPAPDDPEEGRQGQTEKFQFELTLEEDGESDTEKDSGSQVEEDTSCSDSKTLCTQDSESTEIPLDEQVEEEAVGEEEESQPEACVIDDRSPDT

SH-SY5Y = test: Cytotoxicity against human SH-SY5Y cells assessed as effect on cell viability at 10 uM after 24 hrs by MTT assay; type: cell-based
In short: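 SH-SY5Y viability was measured by MTT after exposure to compounds at 10 µM. Results are percent of vehicle control from three independent experiments.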

[3] = Metal chelating activity assessed as inhibition of Cu2+-induced amyloid beta (1 to 42 residues) aggregation at 25 uM after 24 hrs by thioflavin-T fluorescence assay (reference value: 156%); parameters: scale not given: the % may be the effect or the level left
In short: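 Aβ1-42 was incubated with Cu(II) (CuSO4) with or without compound, and thioflavin T fluorescence was read. The Aβ-alone signal was set as 100%. Mean ± SD of three independent experiments.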

[4] = Antioxidant activity assessed as trolox equivalent of AAPH-induced radical scavenging activity at 10 to 20 uM preincubated for 10 mins followed by AAPH addition measured every minute for 120 mins by ORAC fluorescein assay; type: functional
In short: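 ORAC values are expressed as trolox equivalents, mean ± SD of three independent experiments.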

Mus musculus [5] = test: Cognition enhancement activity in amyloid beta (25 to 35 residues) induced C57BL/6J mouse model of Alzheimer's disease assessed as swimming path length in virtual platform at 4 mg/kg/day, ig administered for 26 consecutive days by Morris water maze test (10.2 +/- 3.2 cm); type: functional
In short: (§1)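 Mice were randomized into 7 groups. All except sham got an ICV injection of Aβ25-35 (3 nmol); sham got the same volume of saline ICV. Dosing was intragastric daily for 26 days, with 0.5% CMC-Na as vehicle for sham and model. Body weight, diarrhea and emesis-like behavior were monitored.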

Mus musculus [6] = test: Neuroprotection in amyloid beta (25 to 35 residues) induced C57BL/6J mouse model of Alzheimer's disease assessed as reduction in ratio of apoptotic neuron in CA1 hippocampus region at 4 mg/kg/day, ig administered for 26 consecutive days by hematoxylin and eosin staining-based light microscopic analysis (reference value: 40.6 +/- 12.5%); type: ADME, organism-based; parameters: scale not given: the % may be the effect or the level left; conditions: in vivo, po
In short: (§2)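 Hippocampal CA1, CA3 and DG neurons were stained with H&E after the Aβ25-35 ICV model and 26-day intragastric dosing. Denatured cell index = denatured cells/total cells, n = 5. Values are mean ± SD, two-way ANOVA versus model.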

Mus musculus [7] = test: Cognition enhancement activity in amyloid beta (25 to 35 residues) induced C57BL/6J mouse model of Alzheimer's disease assessed as swimming speed at 30 mg/kg/day, ig administered for 26 consecutive days by Morris water maze test (reference value: 15.6 +/- 2.4 cm/sec); type: functional; in short: as §1
Mus musculus [8] = test: Cognition enhancement activity in amyloid beta (25 to 35 residues) induced C57BL/6J mouse model of Alzheimer's disease assessed as decrease in escape latancy at 4 mg/kg/day, ig administered for 26 consecutive days by Morris water maze test; type: functional, organism-based; in short: as §1
Mus musculus [9] = test: Neuroprotection in amyloid beta (25 to 35 residues) induced C57BL/6J mouse model of Alzheimer's disease assessed as reduction in ratio of apoptotic neuron in CA3 hippocampus region at 4 mg/kg/day, ig administered for 26 consecutive days by hematoxylin and eosin staining-based light microscopic analysis (reference value: 80.2 +/- 8.6%); type: ADME, organism-based; parameters: scale not given: the % may be the effect or the level left; conditions: in vivo, po; in short: as §2
Mus musculus [10] = test: Cognition enhancement activity in amyloid beta (25 to 35 residues) induced C57BL/6J mouse model of Alzheimer's disease assessed as swimming time in effective region at 4 mg/kg/day, ig administered for 26 consecutive days by Morris water maze test (4.3 +/- 1.3 sec); type: functional; in short: as §1
in vitro [11] = conditions: PAMPA
Mus musculus [12] = test: Neuroprotection in amyloid beta (25 to 35 residues) induced C57BL/6J mouse model of Alzheimer's disease assessed as reduction in ratio of apoptotic neuron in DG hippocampus region at 4 mg/kg/day, ig administered for 26 consecutive days by hematoxylin and eosin staining-based light microscopic analysis (reference value: 55.8 +/- 7.2%); type: ADME, organism-based; parameters: scale not given: the % may be the effect or the level left; conditions: in vivo, po; in short: as §2
Mus musculus [13] = test: Neuroprotection in amyloid beta (25 to 35 residues) induced C57BL/6J mouse model of Alzheimer's disease assessed as reduction in ratio of apoptotic neuron in CA3 hippocampus region at 30 mg/kg/day, ig administered for 26 consecutive days by hematoxylin and eosin staining-based light microscopic analysis (reference value: 80.2 +/- 8.6%); type: ADME, organism-based; parameters: scale not given: the % may be the effect or the level left; conditions: in vivo, po; in short: as §2
Mus musculus [14] = test: Cognition enhancement activity in amyloid beta (25 to 35 residues) induced C57BL/6J mouse model of Alzheimer's disease assessed as swimming time in effective region at 30 mg/kg/day, ig administered for 26 consecutive days by Morris water maze test (4.3 +/- 1.3 sec); type: functional; in short: as §1
Mus musculus [15] = test: Cognition enhancement activity in amyloid beta (25 to 35 residues) induced C57BL/6J mouse model of Alzheimer's disease assessed as swimming speed at 4 mg/kg/day, ig administered for 26 consecutive days by Morris water maze test (reference value: 15.6 +/- 2.4 cm/sec); type: functional; in short: as §1
Mus musculus [16] = test: Cognition enhancement activity in amyloid beta (25 to 35 residues) induced C57BL/6J mouse model of Alzheimer's disease assessed as swimming path length in virtual platform at 30 mg/kg/day, ig administered for 26 consecutive days by Morris water maze test (10.2 +/- 3.2 cm); type: functional; in short: as §1
in vitro [17] = conditions: Sprague-Dawley, rat
Mus musculus [18] = test: Cognition enhancement activity in amyloid beta (25 to 35 residues) induced C57BL/6J mouse model of Alzheimer's disease assessed as decrease in escape latancy at 30 mg/kg/day, ig administered for 26 consecutive days by Morris water maze test; type: functional, organism-based; in short: as §1
Mus musculus [19] = test: Neuroprotection in amyloid beta (25 to 35 residues) induced C57BL/6J mouse model of Alzheimer's disease assessed as reduction in ratio of apoptotic neuron in DG hippocampus region at 30 mg/kg/day, ig administered for 26 consecutive days by hematoxylin and eosin staining-based light microscopic analysis (reference value: 55.8 +/- 7.2%); type: ADME, organism-based; parameters: scale not given: the % may be the effect or the level left; conditions: in vivo, po; in short: as §2
[20] = Metal chelating activity assessed as inhibition of Cu(II)-induced amyloid beta (1 to 42 residues) aggregation at 25 uM after 24 hrs by TEM assay
In short: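 Samples were prepared as for the ThT assay. 10 µL aliquots were applied to carbon-coated copper grids for 2 min, then stained with 3% phosphotungstic acid for 2 min and imaged by transmission electron microscopy.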

Mus musculus [21] = test: Neuroprotection in C57BL/6J mouse model of amyloid beta (25 to 35 residues) induced Alzheimer's disease assessed as reduction in ratio of apoptotic neuron in CA1 hippocampus region at 30 mg/kg/day, ig administered for 26 consecutive days by hematoxylin and eosin staining-based light microscopic analysis (reference value: 40.6 +/- 12.5%); type: ADME, organism-based; parameters: scale not given: the % may be the effect or the level left; conditions: in vivo, po; in short: as §2
[22] = Metal chelating activity assessed as inhibition of Cu(II)-induced amyloid beta (1 to 42 residues) aggregation at 25 uM after 24 hrs by thioflavin-T fluorescence assay (reference value: 156%); parameters: scale not given: the % may be the effect or the level left
In short: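 Aβ1-42 was incubated with CuSO4 with or without compound, and thioflavin T fluorescence was read. Fluorescence is given as percent of Aβ alone, as mean ± SD of three independent experiments.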

| Structure (SMILES) | IC50 [2] [µM] | Activity [4] [equiv] | Papp at 10 h, 100 ug/ml (in vitro [11]) [×10⁻⁶ cm/s] | also measured |
| --- | --- | --- | --- | --- |
| C[C@]12CC[C@H]3[C@@H](CCC4=CC(=O)CC[C@@]43C)[C@@H]1CC[C@@H]2O [TESTOSTERONE] | – | – | – | K [1]: 0.301 min⁻¹ |
| COc1ccc(C(=O)Nc2cc(Cl)c(O)c3ncccc23)cc1OC1CCCC1.Cl | 3.13 | 0.56 | – | Activity (SH-SY5Y): Toxic; Activity [3]: 70.2% |
| COc1ccc(NC(=O)c2ccc3c(Cl)cc(Cl)c(O)c3n2)cc1OC1CCCC1 | 6.78 | 1.29 | – | – |
| Cl.O=C(Nc1cc(Cl)c(O)c2ncccc12)c1ccc(OC(F)F)c(OCC2CC2)c1 | 3.83 | 0.74 | – | Activity (SH-SY5Y): Toxic; Activity [3]: 82% |
| COc1ccc(NC(=O)c2ccc3cccc(O)c3n2)cc1OC1CCCC1 | 4.15 | 1.98 | – | – |
| COc1ccc(C2CNC(=O)C2)cc1OC1CCCC1 (stereo not drawn) [ROLIPRAM] | – | 0.07 | 18.9 | Activity (Mus musculus [5]): 16.5 cm; Activity (Mus musculus [6]): 33.5%; Activity (Mus musculus [7]): 15.1 cm/s; Activity (Mus musculus [8]): Active; Activity (Mus musculus [9]): 41.1%; Time (Mus musculus [10]): 5.7 s; Activity (Mus musculus [12]): 25.7% |
| Oc1c(I)cc(Cl)c2cccnc12 [CLIOQUINOL] | – | 0.6 | 5.2 | Activity (Mus musculus [13]): 37.8%; Time (Mus musculus [14]): 5.8 s; Activity (Mus musculus [15]): Active; Activity (Mus musculus [16]): 18 cm; Activity (Mus musculus [7]): 16 cm/s; half-life (in vitro [17]; liver microsomes): 35.8 min; Activity (Mus musculus [18]): Active; Activity (Mus musculus [19]): 19.7%; Activity [20]: Active; Activity (Mus musculus [21]): 24.2%; Activity [22]: 66%; K [1]: 0.0194 min⁻¹ |
| COc1ccc(C(=O)Nc2cc(I)c(O)c3ncccc23)cc1OC1CCCC1.Cl | 0.597 | 1.01 | 5.86 | – |
| COc1ccc(C(=O)Nc2cc(I)c(O)c3ncccc23)cc1OC | 7.36 | 1.3 | – | – |
| COc1ccc(C(=O)Nc2ccc3cccc(O)c3n2)cc1OC1CCCC1 | 4.64 | 0.7 | 16.4 | – |
| COc1ccc(C(=O)Nc2ccc(O)c3ncccc23)cc1OC | 7.63 | 1.34 | – | – |
| COc1cc2c(cc1OC)C(=O)C(CC1CCN(Cc3ccccc3)CC1)C2 (stereo not drawn) [DONEPEZIL] | – | – | – | half-life (in vitro [17]; microsomes): 75.6 min; K [1]: 0.00917 min⁻¹ |
| COc1ccc(NC(=O)c2ccc3c(Cl)cc(Cl)c(O)c3n2)cc1OC | 8.07 | 1.05 | – | – |
| O=C(Nc1ccc2cccc(O)c2n1)c1ccc(OC(F)F)c(OCC2CC2)c1 | 4.06 | 0.34 | 15.8 | – |
| COc1ccc(NC(=O)c2ccc3cccc(O)c3n2)cc1OC | 4.32 | 1.03 | – | – |
| Cl.O=C(Nc1cc(I)c(O)c2ncccc12)c1ccc(OC(F)F)c(OCC2CC2)c1 | 0.426 | 0.69 | 7.05 | – |
